Measurements published in ChEMBL document CHEMBL1250551, “Improvement of water-solubility of biarylcarboxylic acid peroxisome proliferator-activated receptor (PPAR) δ-selective partial agonists by disruption of molecular planarity/symmetry” (Bioorg Med Chem, 2010).
Values after ≈ are worked out from the molar mass of the structure shown.

Columns and labels:
[1] = biological target: T1, Peroxisome proliferator-activated receptor alpha (Homo sapiens, UniProt Q07869); assay: Partial agonist activity at human recombinant PPARalpha LBD expressed in HEK293 cells co-transfected with Gal4 assessed as beta-galactosidase activity at 1 uM by luciferase based transactivation assay; assay type: functional, cell-based
T1 sequence (Q07869 whole entry): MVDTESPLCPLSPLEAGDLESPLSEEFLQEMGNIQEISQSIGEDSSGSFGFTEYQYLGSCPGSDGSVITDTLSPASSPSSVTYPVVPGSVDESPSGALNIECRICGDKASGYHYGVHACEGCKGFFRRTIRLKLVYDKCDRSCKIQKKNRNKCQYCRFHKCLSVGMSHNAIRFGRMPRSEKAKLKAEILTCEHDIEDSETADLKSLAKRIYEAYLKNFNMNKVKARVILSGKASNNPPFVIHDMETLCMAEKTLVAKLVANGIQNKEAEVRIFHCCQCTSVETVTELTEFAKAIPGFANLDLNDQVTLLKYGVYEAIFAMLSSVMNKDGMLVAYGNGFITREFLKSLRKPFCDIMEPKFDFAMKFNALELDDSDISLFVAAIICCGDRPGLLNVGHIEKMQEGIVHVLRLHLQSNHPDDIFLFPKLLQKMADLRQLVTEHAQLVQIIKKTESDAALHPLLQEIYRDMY
Procedure, shortened: (§1)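 GAL4-hPPAR LBD fusion transactivation: cells co-transfected with CMX-GAL4N-hPPAR LBD receptor plasmid, TK-MH100x4-LUC reporter and CMX β-galactosidase normalization plasmid. Positive controls (fenofibric acid for PPARα; ciglitazone 100 nM for PPARγ) and test compounds added 6 h later; overnight incubation. Luminescence read after luciferin addition; β-galactosidase absorbance at 405 nm used for normalization.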

[2] = biological target: T2, Peroxisome proliferator-activated receptor gamma (Homo sapiens, UniProt P37231); assay: Partial agonist activity at human recombinant PPARgamma LBD expressed in HEK293 cells co-transfected with Gal4 assessed as beta-galactosidase activity at 1 uM by luciferase based transactivation assay; assay type: functional, cell-based
T2 sequence (P37231 whole entry): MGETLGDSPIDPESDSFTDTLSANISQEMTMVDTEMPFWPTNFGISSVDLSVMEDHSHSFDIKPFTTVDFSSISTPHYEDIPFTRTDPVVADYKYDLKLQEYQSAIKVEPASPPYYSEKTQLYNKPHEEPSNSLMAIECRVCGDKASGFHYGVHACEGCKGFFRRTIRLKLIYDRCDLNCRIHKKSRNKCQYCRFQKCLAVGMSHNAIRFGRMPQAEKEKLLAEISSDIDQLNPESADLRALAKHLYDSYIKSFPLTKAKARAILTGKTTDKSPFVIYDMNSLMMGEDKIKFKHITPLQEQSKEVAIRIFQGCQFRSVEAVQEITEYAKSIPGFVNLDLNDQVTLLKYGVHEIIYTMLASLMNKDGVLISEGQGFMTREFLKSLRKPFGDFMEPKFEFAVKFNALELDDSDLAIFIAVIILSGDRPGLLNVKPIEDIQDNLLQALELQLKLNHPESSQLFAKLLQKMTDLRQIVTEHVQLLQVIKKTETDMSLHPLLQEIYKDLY

[3] = Thermodynamic aqueous solubility of the compound in phosphate buffer at pH 7.4; assay type: physicochemical
Procedure, shortened: (§2)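 Thermodynamic solubility: about 1 mg solid ground in agate mortar, suspended in 1.0 mL of either 1:15 M phosphate buffer pH 7.4 or an equal-volume mix of that buffer with EtOH. Shaken 48 h at 25 °C, filtered (0.22 µm), filtrate diluted in DMF and quantified by reversed-phase HPLC-UV (262–295 nm) against a calibration curve, corrected for dilution.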

[4] = Thermodynamic aqueous solubility of the compound in 1:15 M of 50% EtOH and phosphate buffer at pH 7.4; assay type: physicochemical; conditions: for solubility thermodynamic: 50% EtOH and phosphate buffer; for solubility: buffer; procedure, shortened: as §2
[5] = biological target: T3, Peroxisome proliferator-activated receptor delta (Homo sapiens, UniProt Q03181); assay: Partial agonist activity at human recombinant PPARdelta LBD expressed in HEK293 cells co-transfected with Gal4 assessed as beta-galactosidase activity by luciferase based transactivation assay; assay type: functional, cell-based
T3 sequence (Q03181 whole entry): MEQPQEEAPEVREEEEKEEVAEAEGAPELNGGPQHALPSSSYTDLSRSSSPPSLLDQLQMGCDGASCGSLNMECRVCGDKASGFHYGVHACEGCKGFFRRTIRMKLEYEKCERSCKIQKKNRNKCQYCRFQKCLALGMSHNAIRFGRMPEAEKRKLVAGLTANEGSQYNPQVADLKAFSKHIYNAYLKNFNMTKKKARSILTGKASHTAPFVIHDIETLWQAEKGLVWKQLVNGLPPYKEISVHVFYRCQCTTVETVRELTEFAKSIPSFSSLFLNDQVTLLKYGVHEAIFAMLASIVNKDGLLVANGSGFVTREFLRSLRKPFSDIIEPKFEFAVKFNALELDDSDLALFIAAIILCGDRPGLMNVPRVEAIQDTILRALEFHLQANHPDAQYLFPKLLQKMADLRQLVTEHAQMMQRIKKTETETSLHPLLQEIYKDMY

[6] = biological target: T3, Peroxisome proliferator-activated receptor delta; assay: Partial agonist activity at human recombinant PPARdelta LBD expressed in HEK293 cells co-transfected with Gal4 assessed as beta-galactosidase activity at 1 uM by luciferase based transactivation assay; assay type: functional, cell-based; procedure, shortened: as §1
[7] = biological target: T1, Peroxisome proliferator-activated receptor alpha; assay: Partial agonist activity at human recombinant PPARalpha LBD expressed in HEK293 cells co-transfected with Gal4 assessed as beta-galactosidase activity by luciferase based transactivation assay; assay type: functional, cell-based; procedure, shortened: as §1
[8] = biological target: T4, Peroxisome proliferator-activated receptor alpha (Homo sapiens) (UniProt Q07869); assay: Partial agonist activity at human recombinant PPARalpha LBD expressed in HEK293 cells co-transfected with Gal4 assessed as beta-galactosidase activity by luciferase based transactivation assay relative to fenofibric acid; assay type: functional, cell-based
T4 sequence (whole entry): T1 sequence (Q07869 whole entry)
Procedure, shortened: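 GAL4-based reporter system analogous to the PPARδ assay, using a GAL4 DNA-binding domain–PPARα LBD chimera, TK-MH100x4-LUC reporter and CMX β-galactosidase for normalization. Positive control and test compounds were added 6 h after the preceding step and incubated overnight. Luciferase luminescence was read after luciferin addition, and β-galactosidase by absorbance at 405 nm. Efficacy was expressed relative to fenofibric acid.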

Compound | EC50 [1] | EC50 [2] | solubility thermodynamic [3] [µg/mL] | solubility thermodynamic [4] [µg/mL] | also measured
CCCCOc1ccc(-c2c(F)ccc(C(=O)O)c2F)cc1CNC(=O)c1ccc(C(F)(F)F)cc1F | Not Active | Not Active | 21.7 (≈ 41.3 µM) | – | solubility [4]: 10400 µg/mL (≈ 19800 µM); EC50 [5]: 5.7 nM
O=C(O)c1ccc(-c2ccc(OCCCO)c(CNC(=O)c3ccc(C(F)(F)F)cc3F)c2)cc1 | – | – | – | – | EC50 [6]: Not Active
CCCCOc1ccc(-c2cccc(C(=O)O)c2C)cc1CNC(=O)c1ccc(C(F)(F)F)cc1F | – | Not Active | < 1 | 9950 (≈ 19800 µM) | –
COCCOc1ccc(-c2ccc(C(=O)O)cc2)cc1CNC(=O)c1ccc(C(F)(F)F)cc1F | – | – | – | – | EC50 [6]: Not Active
CCCCOc1ccc(-c2ccc(C(=O)O)cc2F)cc1CNC(=O)c1ccc(C(F)(F)F)cc1F | Not Active | Not Active | < 1 | 3220 (≈ 6350 µM) | –
CCCC(=O)Oc1ccc(-c2ccc(C(=O)O)cc2)cc1CNC(=O)c1ccc(C(F)(F)F)cc1F | – | – | – | – | EC50 [6]: Not Active
CCCCOc1ccc(-c2cncc(C(=O)O)c2)cc1CNC(=O)c1ccc(C(F)(F)F)cc1F | – | Not Active | 7.62 (≈ 15.5 µM) | – | solubility [4]: 9030 µg/mL (≈ 18400 µM); EC50 [5]: 220 nM; EC50 [7]: 4000 nM
CCCCOc1ccc(-c2c(C)ncc(C(=O)O)c2C)cc1CNC(=O)c1ccc(C(F)(F)F)cc1F | – | Not Active | 2700 (≈ 5210 µM) | 17700 (≈ 34100 µM) | EC50 [5]: 76 nM; Efficacy [8]: 100%; EC50 [7]: 4200 nM

More lines, main results first:

EC50 [1] | EC50 [2] | solubility thermodynamic [3] [µg/mL] | solubility thermodynamic [4] [µg/mL] | Compound | also measured
Not Active | Not Active | – | – | CCCCOc1ccc(-c2ccc(C(=O)O)nc2)cc1CNC(=O)c1ccc(C(F)(F)F)cc1F | –
– | Not Active | < 1 | 375 (≈ 766 µM) | CCCCOc1ccc(-c2ccc(C(=O)O)cc2)cc1CNC(=O)c1ccc(C(F)(F)F)cc1F | –
Not Active | Not Active | – | – | CCCCOc1ccc(-c2ccc(C(=O)O)cn2)cc1CNC(=O)c1ccc(C(F)(F)F)cc1F | –
Not Active | Not Active | – | – | CCCCOc1ccc(-c2ccc(C(=O)O)o2)cc1CNC(=O)c1ccc(C(F)(F)F)cc1F | –
– | Not Active | < 1 | – | CCCCOc1ccc(-c2cccc(C(=O)O)c2)cc1CNC(=O)c1ccc(C(F)(F)F)cc1F | solubility [4]: 1350 µg/mL (≈ 2760 µM)
Not Active | – | < 1 | 985 (≈ 1960 µM) | CCCCOc1ccc(-c2ccc(C(=O)O)cc2C)cc1CNC(=O)c1ccc(C(F)(F)F)cc1F | –
